Results from ChEMBL document CHEMBL1159388, “Steroidal glycosides from the rhizomes of Dioscorea spongiosa” (2003).
Where a SMILES comes first, the peptide text is derived from it. Bridges are numbered along the chain shown (N, C = ends). [ ]: non-standard residue; d: D form. Asu = N[C@@H](CCCCCC(=O)O)C(=O)O

Assays:
Assay type in all cases: functional
[1] = Antiosteoporotic activity in mouse parietal bone assessed as inhibition of parathyroid hormone induced bone resorption by measuring 45Ca release at 20 uM by scintillation counting; set-up: scale not given: the % may be the effect or the level left
In short: (§1)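 Mice aged 2 days received 45CaCl2 (2 μCi) subcutaneously; parietal bones were taken 2 days later and cultured on grids at the gas-liquid interface. Medium was Ham's F-12 with NaHCO3, 1.0 mM CaCl2 and 5% heat-inactivated horse serum, at 37 °C under 5% CO2. After 24 h preculture, bones were exposed to PTH (2×10^-9 M final) plus sample for 6 days, medium changed at day 3. Four bones per group.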

[2] = Antiosteoporotic activity in mouse parietal bone assessed as inhibition of parathyroid hormone induced bone resorption at 200 uM; in short: as §1
[3] = Antiosteoporotic activity in mouse parietal bone assessed as inhibition of parathyroid hormone induced bone resorption by measuring 45Ca release at 200 uM by scintillation counting; set-up: scale not given: the % may be the effect or the level left; in short: as §1
[4] = Antiosteoporotic activity in mouse parietal bone assessed as inhibition of parathyroid hormone induced bone resorption by measuring 45Ca release by scintillation counting; set-up: scale not given: the % may be the effect or the level left; in short: as §1

For `C=C[C@@H](CCCCC)O[C@H]1O[C@H](CO[C@@H]2OC[C@H](O)[C@H](O)[C@H]2O)[C@@H](O)[C@H](O)[C@H]1O`, the Activity [1] was 23.8%, the “inhibition (INH)” value [2] was 61.6% and the Activity [3] was 20.7%.
For `CC(C)C[C@H](NC(=O)[C@H](CCCCN)NC(=O)CNC(=O)[C@H](CC(C)C)NC(=O)[C@@H](NC(=O)[C@@H]1CCCCCC(=O)N[C@@H](CO)C(=O)N[C@@H](CC(N)=O)C(=O)N[C@@H](CC(C)C)C(=O)N[C@@H](CO)C(=O)N[C@@H]([C@@H](C)O)C(=O)N1)C(C)C)C(=O)N[C@@H](CO)C(=O)N[C@@H](CCC(N)=O)C(=O)N[C@@H](CCC(=O)O)C(=O)N[C@@H](CC(C)C)C(=O)N[C@@H](Cc1cnc[nH]1)C(=O)N[C@@H](CCCCN)C(=O)N[C@@H](CC(C)C)C(=O)N[C@@H](CCC(N)=O)C(=O)N[C@H](C(=O)N[C@@H](Cc1ccc(O)cc1)C(=O)N1CCC[C@H]1C(=O)N[C@@H](CCCNC(=N)N)C(=O)N[C@H](C(=O)N[C@@H](CC(=O)O)C(=O)N[C@H](C(=O)NCC(=O)N[C@@H](C)C(=O)NCC(=O)N[C@H](C(=O)N1CCC[C@H]1C(N)=O)[C@@H](C)O)C(C)C)[C@@H](C)O)[C@@H](C)O` [ELCITONIN] (SNLST[Asu]VLGKLSQELHKLQTYPRTDVGAGTP-NH2; lactam N-6), the Activity [4] was 18.4%.
In the case of `CC(=O)[C@H]1[C@@H](OC(=O)CCC(C)CO[C@@H]2O[C@H](CO)[C@@H](O)[C@H](O)[C@H]2O)C[C@H]2[C@@H]3CC=C4C[C@@H](O[C@@H]5O[C@H](CO)[C@@H](O[C@@H]6O[C@@H](C)[C@H](O)[C@@H](O)[C@H]6O)[C@H](O)[C@H]5O[C@@H]5O[C@@H](C)[C@H](O)[C@@H](O)[C@H]5O)CC[C@]4(C)[C@H]3CC[C@@]21C` (stereo partly drawn) [HYPOGLAUCIN G], the Activity [1] is reported as 22.8%, the “inhibition (INH)” value [2] is reported as 66.7% and the Activity [3] is reported as 19.2%.
In the case of `CO[C@]1(CC[C@@H](C)CO[C@@H]2O[C@H](CO)[C@@H](O)[C@H](O)[C@H]2O)O[C@H]2C[C@H]3[C@@H]4CC=C5C[C@@H](O[C@@H]6O[C@H](CO)[C@@H](O[C@@H]7O[C@@H](C)[C@H](O)[C@@H](O)[C@H]7O)[C@H](O)[C@H]6O[C@@H]6O[C@@H](C)[C@H](O)[C@@H](O)[C@H]6O)CC[C@]5(C)[C@H]4CC[C@]3(C)[C@H]2[C@@H]1C` [METHYLPROTODIOSCIN], the Activity [1] is reported as 24.9%, the “inhibition (INH)” value [2] is reported as 89.9% and the Activity [3] is reported as 17.4%.
With `CC(C)CC[C@H](O)[C@@H](C)[C@H]1[C@@H](O[C@@H]2O[C@H](CO)[C@@H](O)[C@H](O)[C@H]2O)C[C@H]2[C@@H]3CC=C4C[C@@H](O[C@@H]5O[C@H](CO)[C@@H](O[C@@H]6O[C@@H](C)[C@H](O)[C@@H](O)[C@H]6O)[C@H](O)[C@H]5O[C@@H]5O[C@@H](C)[C@H](O)[C@@H](O)[C@H]5O)CC[C@]4(C)[C@H]3CC[C@]12C` [SPONGIOSIDES A] the Activity [1] was 30.9%, the “inhibition (INH)” value [2] was 63.6% and the Activity [3] was 17.1%.
